Results reported in ChEMBL document CHEMBL4145453, “Synthesis, physicochemical properties, and biological activity of bile acids 3-glucuronides: Novel insights into bile acid signalling and detoxification” (Eur J Med Chem, 2018).
≈ marks a conversion by molar mass, not a printed value.

Legend:
[1] = Solubility of the compound in pH 1 HCl solution at 300 uM after 24 hrs by HPLC-ESI-MS analysis; format: physicochemical
How it was run: (§1)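 Dried 1 mM stock (300 µL) was redissolved in 1 mL PBS pH 7.4 or acid solution pH 1.0 (nominal about 300 µM). Stirred 24 h at r.t., centrifuged, diluted 1:100 or 1:10, then quantified by HPLC-ESI-MS/MS in MRM mode against a 6-point calibration (0.01–10 µM).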

albumin = albumin (Bos taurus, UniProt P02769); assay: Binding affinity to bovine serum albumin at 10 uM after 24 hrs by equilibrium dialysis method; format: ADME; conditions: cattle, read-out: PB (converted)
albumin, sequence (P02769 whole entry): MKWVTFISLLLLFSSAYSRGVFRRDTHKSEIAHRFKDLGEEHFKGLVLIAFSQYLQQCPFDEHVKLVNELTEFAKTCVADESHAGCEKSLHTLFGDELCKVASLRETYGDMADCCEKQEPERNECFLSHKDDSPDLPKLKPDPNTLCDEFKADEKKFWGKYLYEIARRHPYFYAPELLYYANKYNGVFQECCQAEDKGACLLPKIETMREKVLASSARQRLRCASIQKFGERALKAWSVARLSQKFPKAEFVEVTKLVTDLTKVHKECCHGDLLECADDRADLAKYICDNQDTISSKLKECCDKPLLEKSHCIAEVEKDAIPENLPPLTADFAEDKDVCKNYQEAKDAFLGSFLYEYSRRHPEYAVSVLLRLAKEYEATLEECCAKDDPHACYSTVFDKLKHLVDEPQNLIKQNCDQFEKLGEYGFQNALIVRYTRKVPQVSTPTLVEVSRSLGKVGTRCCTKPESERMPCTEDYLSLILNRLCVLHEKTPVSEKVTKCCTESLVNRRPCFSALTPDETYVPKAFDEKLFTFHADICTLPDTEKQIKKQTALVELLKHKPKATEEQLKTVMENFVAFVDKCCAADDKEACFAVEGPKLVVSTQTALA

[2] = Solubility of the compound in pH 7.4 PBS buffer at 300 uM after 24 hrs by HPLC-ESI-MS analysis; format: physicochemical; how it was run: as §1
[3] = Octanol-HCl distribution coefficient, log P of the compound at pH 1 at 1 uM after 24 hrs by shake flask method; format: physicochemical
How it was run: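 Shake-flask method, 1 µM bile acid in mutually pre-saturated 1-octanol/DPBS pH 7.4 or 1-octanol/HCl pH 1.0 (50:50). Equilibrated 24 h with stirring at r.t., then centrifuged. Aqueous-phase concentration before and after partition measured by HPLC-ESI-MS/MS.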

Bile acid receptor = molecular target: T1, Bile acid receptor (Homo sapiens, UniProt Q96RI1); assay: Agonist activity at GST-tagged FXR-LBD (unknown origin) assessed as biotin-labeled SRC-1 recruitment after 30 mins by Alpha Screen assay
T1 sequence (Q96RI1 whole entry): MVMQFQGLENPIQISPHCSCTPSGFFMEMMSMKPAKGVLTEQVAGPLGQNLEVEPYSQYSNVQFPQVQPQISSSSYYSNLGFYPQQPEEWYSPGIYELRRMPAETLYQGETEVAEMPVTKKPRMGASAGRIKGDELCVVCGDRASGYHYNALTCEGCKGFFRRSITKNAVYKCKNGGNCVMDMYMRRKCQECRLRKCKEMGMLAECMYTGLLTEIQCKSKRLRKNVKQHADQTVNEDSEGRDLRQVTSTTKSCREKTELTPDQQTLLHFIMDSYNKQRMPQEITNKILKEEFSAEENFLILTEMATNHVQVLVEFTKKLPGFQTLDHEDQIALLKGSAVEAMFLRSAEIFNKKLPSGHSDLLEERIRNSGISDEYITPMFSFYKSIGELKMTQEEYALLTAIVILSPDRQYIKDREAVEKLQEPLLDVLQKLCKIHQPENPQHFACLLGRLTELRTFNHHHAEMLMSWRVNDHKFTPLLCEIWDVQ

[4] = molecular target: T2, Bile acid receptor (Homo sapiens) (UniProt Q96RI1); assay: Agonist activity at GST-tagged FXR-LBD (unknown origin) assessed as biotin-labeled SRC-1 recruitment after 30 mins by Alpha Screen assay relative to CDCA
T2 sequence (whole entry): T1 sequence (Q96RI1 whole entry)
How it was run: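 GST-FXR-LBD (10 nM) with biotinylated SRC-1 peptide (30 nM), anti-GST acceptor and streptavidin donor beads; buffer 50 mM Tris pH 7.4, 50 mM KCl, 0.1% BSA, 1 mM DTT. Compound in DMSO, 30 min r.t., then beads 4 h dark r.t.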

EC50 (Bile acid receptor)	Efficacy [4]	SMILES	solubility at 24 h, 300 µM [1]	fraction unbound at 24 h, 10 µM (albumin)	solubility at 24 h, 300 µM [2]	logD at 24 h, 1 µM [3]
–	–	C[C@H](CCC(=O)O)[C@H]1CC[C@H]2[C@@H]3[C@H](O)C[C@@H]4C[C@H](O)CC[C@]4(C)[C@H]3CC[C@]12C [CHENODIOL]	33 µM (≈ 13 µg/mL)	0.015	282 µM (≈ 111 µg/mL)	2.5
45 µM	7%	C[C@H](CCC(=O)O)[C@H]1CC[C@H]2[C@@H]3CC[C@@H]4C[C@H](O)CC[C@]4(C)[C@H]3C[C@H](O)[C@]12C [DEOXYCHOLIC ACID]	–	–	–	–
